Activity calls are given as the source filed them. The calls are words filed in the database; no cut-off is given here. Starred links: 1 amine or outer side, 2 acyl side, 3 side chain; linkers in the order of their positions; H or OH if unused. Non-standard residues stand in square brackets, D forms with d. Residues, ends and D or L forms follow the SMILES beside them. *: point of attachment. NH(CH2CH2O)2CH2CH2NHBiotin = O=C(CCCC[C@@H]1SC[C@@H]2NC(=O)N[C@@H]21)NCCOCCOCCN*; Octanoyl(2R-Me,7,8-dehydro) = C=CCCCC[C@@H](C)C(=O)*; Oct7ynoyl(2R-Me) = C#CCCCC[C@@H](C)C(=O)*; X2 = CN(C)c1ccc2c(CC(=O)*)cc(=O)oc2c1; NMeAEEA = CN(CCOCCOCC(=O)[*:2])[*:1]; Ethylenediamine = C(CN[*:2])N[*:1]; NMeF = CN[C@@H](Cc1ccccc1)C(=O)O; X4 = CC(=O)CCCC[C@@H](C)C(=O)*; Oct(7)enoyl = C=CCCCCCC(=O)*; Oct(7)ynoyl = C#CCCCCCC(=O)*; NMeV = CN[C@H](C(=O)O)C(C)C; Hept6ynoyl = C#CCCCCC(=O)*; X5 = COC(=O)CCCCCCCCN(C)*; NMeA = CN[C@@H](C)C(=O)O; X6 = COC(=O)COCCOCCN(C)*; X3 = C=CCCCCC(=O)*
What was measured:
[1] = species: Danio rerio; test: Drug uptake in 48 hrs post fertilized zebrafish embryo lateral line at 1 to 270 uM after 3 hrs by confocal microscopic analysis; assay type: ADME, organism-based; conditions: in vivo
Method in brief: (§1)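 Zebrafish embryos at 48 and 120 h post fertilization were incubated with fluorescent probe or fluorophore control in methylene blue-free egg water at 270, 90, 30 and 0 µM, three embryos per treatment. Localization was imaged by confocal microscopy after 3 h.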

[2] = Drug uptake in 120 hrs post fertilized zebrafish embryo intestinal tract at 1 to 270 uM after 3 hrs by confocal microscopic analysis; assay type: ADME, Danio rerio; conditions: in vivo; method in brief: as §1
[3] = Drug uptake in neomycin-untreated zebrafish embryo neuromast at 250 uM after 3 hrs by confocal microscopic analysis; assay type: ADME, tissue-based, Danio rerio; conditions: in vivo
Method in brief: (§2)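 Zebrafish embryos were pretreated 1 h with neomycin 500 µM or with medium only. Both groups were then exposed to fluorescent probe (250 µM), fluorophore control (250 µM) or no compound for 3 h, and localization was imaged by confocal microscopy.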

[4] = tested on: Trypanosoma brucei brucei; test: Antiparasitic activity against Trypanosoma brucei brucei 427-221 assessed as growth inhibition up to 50 uM after 48 hrs by cellTiter-Glo assay; assay type: functional, organism-based
Method in brief: (§3)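 T. b. brucei 427-221 was grown at 37 °C and 5% CO2 in HMI-9 with 10% FBS, 10% Serum Plus and penicillin/streptomycin, then seeded at 2×10^4/mL. Compounds were serially diluted in DMSO (1% final) and exposed for 48 h. Viability was read by CellTiter-Glo ATP luminescence. Percent inhibition was normalized to thimerosal (2 µM final) and DMSO controls, and IC50 was derived by curve fitting.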

[5] = Cytotoxicity against african green monkey Vero cells; assay type: cell-based; conditions: chlorocebus sabaeus, read-out: LD50 (the source's name)
[6] = Selectivity index, ratio of LD50 for african green monkey Vero cells to IC50 for Trypanosoma brucei brucei 427-221; assay type: toxicity, cell-based; conditions: read-out: Ratio LD50/IC50
[7] = tested on: Trypanosoma brucei brucei; test: Antiparasitic activity against Trypanosoma brucei brucei 427-221 assessed as growth inhibition after 48 hrs by cellTiter-Glo assay; assay type: functional, organism-based; conditions: 427-221, 48 h; method in brief: as §3
[8] = tested on: Leishmania donovani; test: Antiparasitic activity against Leishmania donovani assessed as growth inhibition; assay type: functional, organism-based
[9] = Toxicity in 48 hrs post fertilized zebrafish embryo assessed as survival after 24 hrs by inverted microscopic analysis; assay type: organism-based, Danio rerio; conditions: in vivo, read-out: MTD
[10] = Drug uptake in neomycin-treated zebrafish embryo neuromast at 250 uM after 3 hrs by confocal microscopic analysis; assay type: ADME, tissue-based, Danio rerio; conditions: in vivo; method in brief: as §2
[11] = species: Danio rerio; test: Drug uptake in 120 hrs post fertilized zebrafish embryo lateral line at 250 to 500 uM after 3 hrs by confocal microscopic analysis; assay type: ADME, organism-based; conditions: in vivo
[12] = tested on: Trypanosoma brucei; test: Antiparasitic activity against Trypanosoma brucei assessed as growth inhibition; assay type: functional, organism-based; method in brief: as §3

Structure (SMILES)	CC50 [5] [µM]	selectivity ratio [6]	IC50 [7] [µM]	other results
CN(C)c1ccc2c(CC(=O)NCCNC(=O)CCc3ccccc3)cc(=O)oc2c1				Drug uptake [1]: Active; Drug uptake [2]: Active; Drug uptake [3]: Not Active
Cc1cc(C)n2c1C=C1C=CC(CCC(=O)NCCNC(=O)CCc3ccccc3)=[N+]1[B-]2(F)F				Activity [4]: inactive
C#CCCCCC(=O)N(C)[C@H](C(=O)N(C)[C@H](C(=O)N(C)[C@H](C(=O)N(C)[C@@H](C)C(=O)N(C)[C@@H](Cc1ccccc1)C(=O)N(C)C)C(C)C)C(C)C)C(C)C (Hept6ynoyl-[NMeV][NMeV][NMeV][NMeA][NMeF]-NMe2)	156	120	1.3	
C#CCCCCC(=O)N(C)[C@H](C(=O)N(C)[C@H](C(=O)N(C)[C@H](C(=O)N(C)[C@@H](C)C(=O)N(C)[C@@H](Cc1ccccc1)C(=O)O)C(C)C)C(C)C)C(C)C (Hept6ynoyl-[NMeV][NMeV][NMeV][NMeA][NMeF]-OH)	281		> 13.7	
C#CCCCCC(=O)N(C)[C@H](C(=O)N(C)[C@H](C(=O)N(C)[C@H](C(=O)N(C)[C@@H](C)C(=O)N(C)[C@@H](Cc1ccccc1)C(=O)OC)C(C)C)C(C)C)C(C)C (Hept6ynoyl-[NMeV][NMeV][NMeV][NMeA][NMeF]-OMe)	41.4	69	0.6	
C=CCCCCC(=O)N(C)[C@H](C(=O)N(C)[C@H](C(=O)N(C)[C@H](C(=O)N(C)[C@@H](C)C(=O)N(C)[C@@H](Cc1ccccc1)C(=O)N(C)C)C(C)C)C(C)C)C(C)C (X3-[NMeV][NMeV][NMeV][NMeA][NMeF]-NMe2)	93.1	160	0.6	IC50 [8]: 6.7 µM
C=CCCCCC(=O)N(C)[C@H](C(=O)N(C)[C@H](C(=O)N(C)[C@H](C(=O)N(C)[C@@H](C)C(=O)N(C)[C@@H](Cc1ccccc1)C(=O)O)C(C)C)C(C)C)C(C)C (X3-[NMeV][NMeV][NMeV][NMeA][NMeF]-OH)	> 70	> 27	2.6	
C=CCCCCC(=O)N(C)[C@H](C(=O)N(C)[C@H](C(=O)N(C)[C@H](C(=O)N(C)[C@@H](C)C(=O)N(C)[C@@H](Cc1ccccc1)C(=O)OC)C(C)C)C(C)C)C(C)C (X3-[NMeV][NMeV][NMeV][NMeA][NMeF]-OMe)	24.7	41	0.6	
C=CCCCCCC(=O)N(C)[C@H](C(=O)N(C)[C@H](C(=O)N(C)[C@H](C(=O)N(C)[C@@H](C)C(=O)N(C)[C@@H](Cc1ccccc1)C(=O)N(C)C)C(C)C)C(C)C)C(C)C ({Oct(7)enoyl}-[NMeV][NMeV][NMeV][NMeA][NMeF]-NMe2)	23.8	40	0.6	IC50 [8]: 2.7 µM
C=CCCCCCC(=O)N(C)[C@H](C(=O)N(C)[C@H](C(=O)N(C)[C@H](C(=O)N(C)[C@@H](C)C(=O)N(C)[C@@H](Cc1ccccc1)C(=O)O)C(C)C)C(C)C)C(C)C ({Oct(7)enoyl}-[NMeV][NMeV][NMeV][NMeA][NMeF]-OH)	192		> 13.7	
C=CCCCCCC(=O)N(C)[C@H](C(=O)N(C)[C@H](C(=O)N(C)[C@H](C(=O)N(C)[C@@H](C)C(=O)N(C)[C@@H](Cc1ccccc1)C(=O)OC)C(C)C)C(C)C)C(C)C ({Oct(7)enoyl}-[NMeV][NMeV][NMeV][NMeA][NMeF]-OMe)	18.8	47	0.4	MNTC at 24 h [9]: 168 µM
C=CCCCCCC(=O)N(C)[C@H](C(=O)N(C)[C@H](C(=O)N(C)[C@H](C(=O)N(C)[C@@H](C)C(=O)N(C)[C@@H](Cc1ccccc1)C(=O)N(C)CCCCCCCCC(=O)OC)C(C)C)C(C)C)C(C)C ({Oct(7)enoyl}-[NMeV][NMeV][NMeV][NMeA][NMeF]-X5)			0.7	
C=CCCCCCC(=O)N(C)[C@H](C(=O)N(C)[C@H](C(=O)N(C)[C@H](C(=O)N(C)[C@@H](C)C(=O)N(C)[C@@H](Cc1ccccc1)C(=O)N(C)CCOCCOCC(=O)OC)C(C)C)C(C)C)C(C)C ({Oct(7)enoyl}-[NMeV][NMeV][NMeV][NMeA][NMeF]-X6)			3.5	
C=CCCCCCC(=O)N(C)[C@H](C(=O)N(C)[C@H](C(=O)N(C)[C@H](C(=O)N(C)[C@@H](C)C(=O)N(C)[C@@H](Cc1ccccc1)C(=O)NCCOCCOCCNC(=O)CCCC[C@@H]1SC[C@@H]2NC(=O)N[C@@H]21)C(C)C)C(C)C)C(C)C ({Oct(7)enoyl}-[NMeV][NMeV][NMeV][NMeA][NMeF]-{NH(CH2CH2O)2CH2CH2NHBiotin})				IC50 [8]: 9.9 µM
C=CCCCCCC(=O)N(C)[C@H](C(=O)N(C)[C@H](C(=O)N(C)[C@H](C(=O)N(C)[C@@H](C)C(=O)N(C)[C@@H](Cc1ccccc1)C(=O)N(C)CCOCCOCC(=O)NCCNC(=O)Cc1cc(=O)oc2cc(N(C)C)ccc12)C(C)C)C(C)C)C(C)C ({Oct(7)enoyl}-[NMeV][NMeV][NMeV][NMeA][NMeF][NMeAEEA]-{Ethylenediamine-X2})				Drug uptake [10]: Not Active; Drug uptake [11]: Active; Drug uptake [1]: Active; Drug uptake [2]: Active; Drug uptake [3]: Active
C#CCCCCCC(=O)N(C)[C@H](C(=O)N(C)[C@H](C(=O)N(C)[C@H](C(=O)N(C)[C@@H](C)C(=O)N(C)[C@@H](Cc1ccccc1)C(=O)N(C)C)C(C)C)C(C)C)C(C)C ({Oct(7)ynoyl}-[NMeV][NMeV][NMeV][NMeA][NMeF]-NMe2)	159	270	0.6	
C#CCCCCCC(=O)N(C)[C@H](C(=O)N(C)[C@H](C(=O)N(C)[C@H](C(=O)N(C)[C@@H](C)C(=O)N(C)[C@@H](Cc1ccccc1)C(=O)O)C(C)C)C(C)C)C(C)C ({Oct(7)ynoyl}-[NMeV][NMeV][NMeV][NMeA][NMeF]-OH)	> 68.9	> 6.7	10.3	
C#CCCCCCC(=O)N(C)[C@H](C(=O)N(C)[C@H](C(=O)N(C)[C@H](C(=O)N(C)[C@@H](C)C(=O)N(C)[C@@H](Cc1ccccc1)C(=O)OC)C(C)C)C(C)C)C(C)C ({Oct(7)ynoyl}-[NMeV][NMeV][NMeV][NMeA][NMeF]-OMe)	27	45	0.6	
CC(=O)CCCC[C@@H](C)C(=O)N(C)[C@H](C(=O)N(C)[C@H](C(=O)N[C@H](C(=O)N(C)[C@@H](C)C(=O)N(C)[C@@H](Cc1ccccc1)C(N)=O)C(C)C)C(C)C)C(C)C [ALMIRAMIDE A] (X4-[NMeV][NMeV]V[NMeA][NMeF]-NH2)	113			
C#CCCCC[C@@H](C)C(=O)N(C)[C@H](C(=O)N(C)[C@H](C(=O)N[C@H](C(=O)N(C)[C@@H](C)C(=O)N(C)[C@@H](Cc1ccccc1)C(N)=O)C(C)C)C(C)C)C(C)C [ALMIRAMIDE B] ({Oct7ynoyl(2R-Me)}-[NMeV][NMeV]V[NMeA][NMeF]-NH2)	52.3	8.7	6	
C=CCCCC[C@@H](C)C(=O)N(C)[C@H](C(=O)N(C)[C@H](C(=O)N[C@H](C(=O)N(C)[C@@H](C)C(=O)N(C)[C@@H](Cc1ccccc1)C(N)=O)C(C)C)C(C)C)C(C)C [ALMIRAMIDE C] ({Octanoyl(2R-Me,7,8-dehydro)}-[NMeV][NMeV]V[NMeA][NMeF]-NH2)	33.1	11	3	
NCCCC(N)(C(=O)O)C(F)F (stereo not given) [EFLORNITHINE]				IC50 [12]: 59 µM
Nc1nc(N)nc(Nc2ccc([As]3SCC(CO)S3)cc2)n1 (stereo not given) [MELARSOPROL]				IC50 [12]: 0.01 µM
N=C(N)c1ccc(OCCCCCOc2ccc(C(=N)N)cc2)cc1 [PENTAMIDINE]				IC50 [12]: 0.03 µM
Cc1ccc(C(=O)Nc2ccc(S(=O)(=O)O)c3cc(S(=O)(=O)O)cc(S(=O)(=O)O)c23)cc1NC(=O)c1cccc(NC(=O)Nc2cccc(C(=O)Nc3cc(C(=O)Nc4ccc(S(=O)(=O)O)c5cc(S(=O)(=O)O)cc(S(=O)(=O)O)c45)ccc3C)c2)c1 [SURAMIN]				IC50 [12]: 1.4 µM

— ChEMBL document CHEMBL2331458, “Examination of the mode of action of the almiramide family of natural products against the kinetoplastid parasite Trypanosoma brucei” (J Nat Prod, 2013)
